assay: Toxicity liver stage against HepG2, at 10uM; format: cell-based; parameters: test concentration 10 uM, cell line HepG2-A16-CD81EGFP; conditions: human, HepG2-A16-CD81EGFP cells; read-out: INHIBITION
Method in brief: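 Uninfected HepG2-A16-CD81EGFP cells, 3 × 10^3 per well, 1536-well, plated on prespotted compound at 10 μM final, parasite-free screening media added to match infected plates; puromycin 10 μM positive, DMSO 0.5% negative; run in parallel with 48 h PbLuc assay at 37 °C, 5% CO2; viability by CellTiter-Glo luminescence, normalized to controls.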

SMILES | cytotoxicity at 10 µM [%]
NC(=O)c1nc(-c2cccc(Cl)c2)oc1N | 2.69
COCCN1C(=O)CO[C@H]2CN(S(=O)(=O)c3ccccc3)C[C@H]21 | -0.843
O=C1COC[C@H]([C@H](O)c2ccc(NC(=O)c3ccco3)cc2)N1 | -2.33
CN1CCC(N(C)C(=O)Nc2ccc(Cl)cc2)CC1 | -0.211
Cc1occc(=O)c1OCC(=O)N1CCN(c2cccc(Cl)c2)CC1 | -1.18
Cn1nc(-c2ccccc2NC(=O)c2cncc(Br)c2)ccc1=O | 0.461
O=C(CC1CC1)NC1CCc2c(ccc(=O)n2CC2CC2)C1 (centres undefined) | 6.34
CN(Cc1ccncc1)C1CC2(CCN(C(=O)c3ccnnc3)CC2)C1 | -5.45
COCC(=O)N1CC[C@H]2C[C@H](c3nnc(C4CC4)o3)O[C@@H]2C1 | 4.85
CC1c2ncc(Cn3cncn3)n2CCN1C(=O)c1cscn1 (centres undefined) | -17.5
CN1CCN(C[C@@H]2OC[C@H]3CN(Cc4ccncc4)CC[C@H]32)CC1 | 1.96
CC1=N[C@@]2(CC[C@@H]3CN(C(=O)NCC(C)C)C[C@@H]32)C(=O)N1C | 5.01
O=C1NC(c2ccccc2)=N[C@@]12CC[C@@H]1CN(Cc3ccoc3)C[C@@H]12 | 5.22
COCC1CN(Cc2cc(C)on2)Cc2cn(CC3CC3)nc21 (centres undefined) | 8.91
O=C(c1cccs1)N1CC(C(=O)N2CCCC2)C2(CCOCC2)C1 (centres undefined) | -2.64
O=C(Nc1ccccc1)C1CN(Cc2nccs2)CC12CCOCC2 (centres undefined) | 1.61
CS(=O)(=O)N1CCOCC2(CCN(C(=O)c3cnccn3)CC2)C1 | -0.152
Cc1cc(SCC(N)=O)nc(-c2ccc(F)cc2)n1 | -3.42
Cc1[nH]/c(=N/C(=O)Cn2nc(N3CCOCC3)ccc2=O)sc1C | 1.81
Cc1ccc(Cn2c(=O)[nH]c3cccnc3c2=O)cc1 | 1.61
O=c1[nH]c(N2CCCCC2)nc2nccc(-c3ccc4c(c3)OCO4)c12 | 9.54
Cc1occc1C(=O)N1CCC2(CCC(C(=O)NCC3CC3)O2)CC1 (centres undefined) | 9.53

SMILES | cytotoxicity at 10 µM [%]
CCOCC1CN(S(C)(=O)=O)Cc2ncn(CC3CC3)c21 (centres undefined) | -12
Cc1ccc(NC(=O)c2n[nH]c(-n3cnnc3)n2)cc1 | 6.33
CCCN(c1ccccc1C(=O)O)S(=O)(=O)c1ccc2ccccc2c1 | -2.32
CCN1CCCC(O)(CNCc2ccc3c(c2)OCO3)C1 (centres undefined) | 2.34
CN(CC1(O)CCN(c2ccnc3ccncc23)CC1)C(=O)CCN | -6.86
CC(NC(=O)C1CCCCC1)c1cc(O)nc(-c2cccnc2)n1 (centres undefined) | 5.84
CNC(=O)C1CN(C)CCN1c1nc(C)cc(C)n1 (centres undefined) | 15.3
CC(=O)N[C@@H]1CN(C(=O)Cc2coc3cc(C)ccc23)C[C@H]1O | 5.84
Cc1cc(N(C)C)nc(C2(C)CCNCC2)n1 | 7.79
O=C(N[C@@H]1CC[C@@H](N2CCCC2)[C@@H]1O)c1cc2ccccc2[nH]1 | -4.92
COc1ccc(-c2cc(C(=O)NCCn3ccnc3)n(C)n2)cc1 | 3.86
CC(=O)N[C@@H]1CN(C(=O)CC2CCOCC2)C[C@H]1O | -3.3
COc1ccc(-c2cc3nc([C@H](C)NC(=O)C4CC4)nn3cn2)cc1 | -27
COc1ccc(CNc2ncc(-c3cc(C)no3)c(C(C)C)n2)cc1 | 2.73
O=C(NC1CCCc2nc(N3CCOCC3)ncc21)C1CCCC1 (centres undefined) | -2.3
Cc1ccc(CN2CCCC(c3cncc(C)n3)C2)cn1 (centres undefined) | -9.35
Cc1ncsc1-c1nnc(C2CCN(Cc3cccc(Cl)c3)CC2)o1 | -8.19
CC(Cc1ccccc1F)C(=O)Nc1cccc(OCC(N)=O)c1 (centres undefined) | -1.34
CCN(CC1CCOC1)S(=O)(=O)Cc1cc(Cl)ccc1OC (centres undefined) | 3.1
O=C1CCC(=O)N1CCn1nnc(-c2cccc(Cl)c2)n1 | -5.05
Cc1nc(-c2ccco2)ccc1C(=O)NCC(=O)N1CCCCC1 | -7.76
Cn1ccnc1-c1cccc(NC(=O)NCC(=O)NC(C)(C)C)c1 | -3.84

SMILES | cytotoxicity at 10 µM [%]
CCCc1cc(NC2CCc3nc(C(C)C)nn3C2)n2ncnc2n1 (centres undefined) | -1.41
CC(C)Oc1cccc(C(O)CNC(=O)NCc2cccs2)c1 (centres undefined) | -2.79
CCOc1cccc(C(=O)NCCC(=O)NCc2ccncc2)c1 | 0.961
Cc1noc(C(C)N2CCN(c3ccc(C#N)cn3)CC2)n1 (centres undefined) | -0.871
Cc1nnc(NCCC(=O)N(C)Cc2ccccc2)c(C#N)c1C | -1.04
CNS(=O)(=O)CC(=O)N(Cc1c(F)cccc1F)C1CCCC1 | -1.98
CCN(Cc1ccoc1)C(=O)c1cc(C)c(C)c(S(N)(=O)=O)c1 | -1.69
CCC(C)NC(=O)CCc1ccnc2ccccc12 (centres undefined) | 5.44
O=C(CC1CCCO1)NCCc1ccc(Br)cc1F (centres undefined) | -7.78
NC(=O)CCNCc1c(Cl)cccc1N1CCCC1 | 8.15
O=C(NC1CCCN(c2ccccc2Cl)C1)c1nc(=O)[nH][nH]1 (centres undefined) | -10.9
COc1ccccc1C1CCN(C(=O)c2ncccc2OC(C)C)C1 (centres undefined) | -0.67
N#Cc1ccc(NC2CCN(Cc3ccccn3)CC2)c(F)c1 | 0.109
O=C(CN1CCCNC1=O)N1CCCC(c2nccs2)C1 (centres undefined) | -12.5
CN(CCNC(=O)N1CCN(Cc2ccon2)CC1)C1CCCC1 | 15.6
CC(Cn1cccn1)NC(=O)Nc1ccc(F)cc1 (centres undefined) | 19.7
O=C(NC1CCCN(c2ncccn2)C1)c1ccoc1 (centres undefined) | -4.56
COCCOCC(=O)Nc1ccc(Br)cc1F | -10.5
Cc1nnn2c1COC(CNC(=O)c1cccn1C)C2 (centres undefined) | 6.09
CCNc1ncc(CN2C[C@@H](CN3CCC(CO)CC3)[C@@H](CO)C2)cn1 | -6.03
Cc1nn(CCNS(=O)(=O)NCc2ccccc2)c(C)c1Cl | -6.49
Cn1c(CN2CCC(O)CC2)nnc1C1CCCN(c2ccncc2)C1 (centres undefined) | 9.29

SMILES | cytotoxicity at 10 µM [%]
Cn1cnnc1SCC(=O)NC1CC(=O)N(CCc2ccccc2)C1 (centres undefined) | 3.03
O=C(CCc1nc(Cl)n[nH]1)N1C[C@@H](CN2CCCCC2)[C@@H](CO)C1 | -0.104
Cc1ncccc1Oc1ncnc(N2CCC(O)(CO)CC2)c1C | -2.4
CCn1cnnc1CCNCc1c[nH]nc1-c1ccc(F)cc1 | 1.31
CN(Cc1cc(C2CC2)[nH]n1)Cc1cc2ccc(F)cc2[nH]c1=O | 7.84
CN(C)C[C@H]1C[C@@H](CO)CN(C(=O)CCc2nc(Cl)n[nH]2)C1 | -3.73
COCC(=O)N1CCN(C(=O)Cc2cccs2)[C@H]2CS(=O)(=O)C[C@H]21 | 2.21
Cc1nc(-c2ccncc2)ncc1C(C)NC(=O)Cn1ccccc1=O (centres undefined) | 4.01
CCC(=O)N1Cc2nnc(C3CCOCC3)n2C(Cc2c[nH]cn2)C1 (centres undefined) | -11.2
Cc1cccc2c1nc(CCO)n2-c1ccc(N)nc1 | -1.32
CCNc1ccnc(NCC2CNCCO2)n1 (centres undefined) | 3.71
CC/C=C(\C)CN1CCC(CNC(=O)c2ccnc(N)c2)C1 (centres undefined) | 8.32
Cn1cc(Cl)c(CN2CCn3nc(C(=O)N4CCCC4)cc3C2)n1 | 2.42
Fc1ccc(OC2CCN(CCn3cncn3)CC2)cc1 | -5.92
CN(CCC1CCOCC1)C(=O)C1CCC(=O)N(Cc2ccccn2)C1 (centres undefined) | -2.06
Cc1cncc(C(=O)N2CCCC(O)(CN(C)C)CC2)c1 (centres undefined) | 6.22
Cc1ncc(C(=O)N2CCCC(C(=O)c3nccn3C)C2)c(O)n1 (centres undefined) | -2.28
CCOCCn1nc(C)cc1C(=O)N1CC[C@](C)(O)C(C)(C)C1 | 0.429
CN1C[C@@H](n2cnc(-c3ccccc3)c2-c2c[nH]cn2)C[C@H]1C(=O)O | 0.791
CCOc1ccc(C(=O)CCC(=O)NCc2cncn2CC)cc1C | 0.902
CC(CC#N)n1ccc(C(F)(F)F)n1 (centres undefined) | -8.88
CCn1cc(NC(=O)NCC(c2cccc(OC)c2)N(C)C)cn1 (centres undefined) | -7.25

SMILES | cytotoxicity at 10 µM [%]
Cc1c(C(=O)NCc2ccnc(OCC(F)(F)F)c2)cnn1C | -5.78
Cc1nccn1C1CCCN(C(=O)c2cccc(Cn3ccnc3)c2)C1 (centres undefined) | -24.6
COc1cc(OC)cc(C(=O)N(C)Cc2nnc3ccccn23)c1 | -26.9
CC(C)c1nc(C2CCCN(C(=O)c3ccc4[nH]nnc4c3)C2)no1 (centres undefined) | 7.34
CCN(Cc1ccc2c(c1)OCO2)Cc1nc2c(cnn2C)c(=O)[nH]1 | -21
Cc1ccsc1C(=O)N1CCN(Cc2cscn2)CC1 | -12
CN(C)c1cc(CNC(=O)c2cnccn2)ccn1 | -17.7
CC1CN(C(=O)c2ccn(-c3cccc(Cl)c3)n2)CCO1 (centres undefined) | -5.25
CNC(=O)C1CCN(C(=O)c2ccn(-c3ccc(F)cc3)n2)CC1 | -2.7
Cc1cnn(CC2CCCN2C(=O)c2cccc(CC#N)c2)c1 (centres undefined) | -8.62
COCCc1noc(CN2CCCC2Cn2cc(C)cn2)n1 (centres undefined) | -3.32
CC1(C)Cc2cc(-c3cncn3CCNC3CCS(=O)(=O)C3)ccc2O1 (centres undefined) | 2.95
c1cnc(N2CCCC3(COCCN(CC4CC4)C3)C2)nc1 (centres undefined) | 3.22
CN1CC(=O)N(c2ccsc2)CC12CCN(S(=O)(=O)C1CC1)C2 (centres undefined) | -0.298
Cc1ccc2c(n1)N(CCn1cccn1)CCN(CC1CC1)C2 | 8.83
O=C(c1ccco1)N1CCO[C@@H]2CN(Cc3nccs3)CC[C@@H]2C1 | -111
O=c1ccc2c(n1Cc1cccnc1)CCN(CC1CCOC1)CC2 (centres undefined) | 8.13
O=C(Nc1cccnc1)[C@H]1CN(C2CCCC2)C[C@H]2OCC[C@@H]12 | 9.81
COc1ccc(S(=O)(=O)N2Cc3c(CN(C)C)nn(C)c3C2)cc1 | 3.94
CC(=O)N1CCN(Cc2ccc(F)cc2)CC2(CC(=O)N(C)C2)C1 (centres undefined) | -2.78
CN(C)C(=O)[C@H]1C[C@H]2CN(c3ncccn3)C[C@@H]1O2 | 6.1

— ChEMBL document CHEMBL4513216, “Probing the Open Global Health Chemical Diversity Library for Multistage-Active Starting Points for Next-Generation Antimalarials” (ACS Infect Dis, 2020)
